# Results reported in ChEMBL document CHEMBL1150415 (J Med Chem, 2008).
# Calls of active or inactive are those of the source. No cut-off for these calls is given here.
# Columns and labels:
# [1] = biological target: T1, Cytosolic phospholipase A2 gamma (Homo sapiens) (UniProt Q9UP65); assay: Inhibition of cytosolic phospholipase A2gamma at 0.5 uM
# T1 sequence (whole entry): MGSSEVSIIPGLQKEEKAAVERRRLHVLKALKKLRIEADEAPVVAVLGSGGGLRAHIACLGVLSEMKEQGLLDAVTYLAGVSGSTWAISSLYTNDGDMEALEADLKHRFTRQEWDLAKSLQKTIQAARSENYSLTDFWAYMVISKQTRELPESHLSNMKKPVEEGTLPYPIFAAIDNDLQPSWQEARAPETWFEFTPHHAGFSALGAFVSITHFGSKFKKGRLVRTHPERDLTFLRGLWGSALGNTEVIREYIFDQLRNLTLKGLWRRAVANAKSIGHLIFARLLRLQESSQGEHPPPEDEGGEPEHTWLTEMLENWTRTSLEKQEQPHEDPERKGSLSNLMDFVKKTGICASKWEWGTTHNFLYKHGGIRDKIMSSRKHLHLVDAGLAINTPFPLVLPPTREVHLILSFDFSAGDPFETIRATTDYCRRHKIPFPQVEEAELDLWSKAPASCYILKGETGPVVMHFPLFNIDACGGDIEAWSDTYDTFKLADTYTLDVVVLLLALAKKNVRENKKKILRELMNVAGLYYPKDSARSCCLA
# Procedure, shortened: (§1)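 Isolated enzyme activity on PAPC (1-palmitoyl-2-arachidonoyl-sn-glycero-3-phosphocholine) liposome substrate.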
# MC9 [2] = assay: Inhibition of PGF2apha production in arachidonic acid-stimulated mouse MC9 cells; type: functional, cell-based
# [3] = Inhibition of cytosolic phospholipase A2alpha at 0.020 uM; procedure, shortened: as §1
# Rattus norvegicus [4] = assay: Inhibition of carrageenan-induced paw edema in po dosed Sprague-Dawley rat administered 2 hrs before carrageenan challenge; type: functional
# Rattus norvegicus [5] = assay: Inhibition of carrageenan-induced paw edema in Sprague-Dawley rat administered 2 hrs before carrageenan challenge at 25 mg/kg, po; type: functional
# Blood [6] = assay: Inhibition of PGF2alpha production in human whole blood at 0.039 uM; type: functional
# Procedure, shortened: (§2)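 Human whole blood stimulated with calcium ionophore A23187 at 30 µM. Several arachidonic acid metabolites (LTB4, PGE2, PGF2α, TXB2) and PAF production were quantified.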
# Blood [7] = assay: Inhibition of PAF production in human whole blood at 0.039 uM; type: functional; procedure, shortened: as §2
# [8] = Plasma concentration in adjuvant-induced arthritis Lewis rat model at 50 mg/kg, po after 16 hrs; type: ADME, organism-based; parameters: dose 50 mg/kg, route oral
# [9] = tested on: Prostaglandin G/H synthase 1, cyclooxygenase-1; assay: Inhibition of COX1 in microsomes at 100 uM
# Blood [10] = assay: Inhibition of PGE2 production in human whole blood at 0.039 uM; type: functional; procedure, shortened: as §2
# Rattus norvegicus [11] = assay: Reduction in synovitis damage in Freund's adjuvant-induced arthritis Lewis rat model at 50 mg/kg, po for 11 days; type: functional, organism-based; parameters: dose 50 mg/kg
# Procedure, shortened: (§3)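 Arthritis was induced in Lewis rats by intradermal complete Freund's adjuvant at the base of the tail. Oral treatment began on day 8, when mean clinical joint scores were 12, and continued for 11 days. Tarsal joints were taken at necropsy and lesions were scored histologically in blinded fashion.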
# [12] = Plasma clearance in Sprague-Dawley rat at 2 mg/kg, iv; type: ADME, organism-based; parameters: dose 2 mg/kg, route intravenous
# Rattus norvegicus [13] = assay: Reduction in cartilage damage in Freund's adjuvant-induced arthritis Lewis rat model at 5 mg/kg, po for 11 days; type: functional, organism-based; parameters: dose 5 mg/kg; procedure, shortened: as §3
# [14] = Inhibition of cytosolic phospholipase A2alpha
# [15] = Plasma concentration in adjuvant-induced arthritis Lewis rat model at 50 mg/kg, po after 4 hrs; type: ADME, organism-based; parameters: dose 50 mg/kg, route oral
# MC9 [16] = assay: Inhibition of PGF2alpha production in mouse MC9 cells; type: functional, cell-based
# [17] = Plasma concentration in collagen-induced arthritis mouse model at 100 mg/kg, po twice daily after 3 hrs; type: ADME, organism-based; parameters: dose 100 mg/kg, route oral
# Rattus norvegicus [18] = assay: Reduction in synovitis damage in Freund's adjuvant-induced arthritis Lewis rat model at 5 mg/kg, po for 11 days; type: functional, organism-based; parameters: dose 5 mg/kg; procedure, shortened: as §3
# MC9 [19] = assay: Inhibition of LTB4 production in mouse MC9 cells; type: functional, cell-based
# Ovis aries [20] = assay: Inhibition of acute hyperresponsiveness in Ascaris Suum antigen-induced reversible airway bronchoconstriction sheep model assessed as reduction in lung resistance at 10 mg/kg, po bid administered and measured after 16 hrs
# Blood [21] = assay: Inhibition of TXB2 production in human whole blood at 0.039 uM; type: functional; procedure, shortened: as §2
# [22] = Plasma concentration in adjuvant-induced arthritis Lewis rat model at 5 mg/kg, po after 16 hrs; type: ADME, organism-based; parameters: dose 5 mg/kg, route oral
# Rattus norvegicus [23] = assay: Inhibition of PGE2 production in carrageenan-stimulated orally dosed rat air pouch model after 6 hrs; type: functional; details: po
# Procedure, shortened: (§4)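 Carrageenan was injected into a preformed air pouch 2 h after oral drug. Pouch contents were removed 6 h later and PGE2 was quantified.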
# [24] = Plasma concentration in adjuvant-induced arthritis Lewis rat model at 25 mg/kg, po after 4 hrs; type: ADME, organism-based; parameters: dose 25 mg/kg, route oral
# [25] = tested on: Prostaglandin G/H synthase 2, cyclooxygenase-2; assay: Inhibition of COX2 in microsomes at 100 uM
# [26] = Oral bioavailability in rat; type: ADME, organism-based; details: in vivo
# [27] = Inhibition of secreted phospholipase A2 at 0.5 uM
# Procedure, shortened: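 Type II secreted PLA2 activity measured with PAPE (1-palmitoyl-2-arachidonoyl-sn-glycero-3-phosphoethanolamine) liposomes as substrate.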
# [28] = Plasma concentration in adjuvant-induced arthritis Lewis rat model at 25 mg/kg, po after 16 hrs; type: ADME, organism-based; parameters: dose 25 mg/kg, route oral
# [29] = Plasma concentration in adjuvant-induced arthritis Lewis rat model at 5 mg/kg, po after 4 hrs; type: ADME, organism-based; parameters: dose 5 mg/kg, route oral
# [30] = biological target: T2, Cytosolic phospholipase A2 beta (Homo sapiens) (UniProt P0C869); assay: Inhibition of cytosolic phospholipase A2beta at 0.5 uM; procedure, shortened: as §1
# T2 sequence (whole entry): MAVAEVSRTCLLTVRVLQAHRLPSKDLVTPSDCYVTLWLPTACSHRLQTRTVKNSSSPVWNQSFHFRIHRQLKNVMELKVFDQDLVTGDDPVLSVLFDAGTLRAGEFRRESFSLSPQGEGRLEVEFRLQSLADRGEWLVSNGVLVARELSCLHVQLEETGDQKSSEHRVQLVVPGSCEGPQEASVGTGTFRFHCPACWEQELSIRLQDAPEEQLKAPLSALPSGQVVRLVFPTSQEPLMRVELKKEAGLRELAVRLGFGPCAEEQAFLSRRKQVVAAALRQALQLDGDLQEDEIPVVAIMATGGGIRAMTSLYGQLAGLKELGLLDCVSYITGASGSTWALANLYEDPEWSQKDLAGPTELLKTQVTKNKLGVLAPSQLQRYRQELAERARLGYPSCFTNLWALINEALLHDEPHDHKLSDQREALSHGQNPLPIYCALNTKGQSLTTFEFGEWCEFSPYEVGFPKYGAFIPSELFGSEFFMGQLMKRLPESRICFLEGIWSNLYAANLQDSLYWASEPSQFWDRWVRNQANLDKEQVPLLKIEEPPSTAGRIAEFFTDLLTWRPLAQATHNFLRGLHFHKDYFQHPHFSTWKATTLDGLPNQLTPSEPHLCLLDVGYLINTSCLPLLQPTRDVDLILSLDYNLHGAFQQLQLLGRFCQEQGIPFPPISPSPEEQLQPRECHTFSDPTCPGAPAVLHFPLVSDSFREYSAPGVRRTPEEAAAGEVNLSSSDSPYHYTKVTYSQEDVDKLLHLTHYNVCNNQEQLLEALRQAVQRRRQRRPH
# Rattus norvegicus [31] = assay: Inhibition of PGE2 production in carrageenan-stimulated rat air pouch model at 5 mg/kg, po after 6 hrs; type: functional; procedure, shortened: as §4
# Rattus norvegicus [32] = assay: Reduction in cartilage damage in Freund's adjuvant-induced arthritis Lewis rat model at 50 mg/kg, po for 11 days; type: functional, organism-based; parameters: dose 50 mg/kg; procedure, shortened: as §3
# [33] = Inhibition of cytosolic phospholipase A2alpha by GLU micelle assay
# Procedure, shortened: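 Micellar assay with 7-hydroxycoumarinyl-γ-linolenate (GLU) substrate, presenting inhibitor and substrate to the enzyme in high-lipid micelles. Each run gives the mean of duplicate assays, and values come from at least two runs.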
# [34] = Ratio of AUC in Sprague-Dawley rat at 25 mg/kg, po to IC50 for TXB2 production in Sprague-Dawley rat whole blood; type: functional
# Mus musculus = assay: Plasma concentration in collagen-induced arthritis mouse model at 100 mg/kg, po twice daily after 12 to 14 hrs; type: ADME, organism-based; parameters: dose 100 mg/kg, route oral; details: in vivo
# Ovis aries [35] = assay: Effect on late asthmatic response in Ascaris Suum antigen-induced reversible airway bronchoconstriction sheep model assessed as reduction in lung resistance at 10 mg/kg, po bid administered 2 hrs before antigen challenge measured 5 to 8 hrs after challenge; type: functional; parameters: scale not given: the % may be the effect or the level left
# Rattus norvegicus [36] = assay: Reduction in cartilage damage in Freund's adjuvant-induced arthritis Lewis rat model at 25 mg/kg, po for 11 days; type: functional, organism-based; parameters: dose 25 mg/kg; procedure, shortened: as §3
# Blood [37] = assay: Inhibition of LTB4 production in human whole blood at 0.039 uM; type: functional; procedure, shortened: as §2
# Rattus norvegicus [38] = assay: Reduction in synovitis damage in Freund's adjuvant-induced arthritis Lewis rat model at 25 mg/kg, po for 11 days; type: functional, organism-based; parameters: dose 25 mg/kg; procedure, shortened: as §3
structure (smiles),measurement,setting,value
Cc1cccc(C)c1CS(=O)(=O)NCCc1c(CCCc2ccc(C(=O)O)cc2)c2cc(Cl)ccc2n1C(c1ccccc1)c1ccccc1,Activity,[1],inactive
same,IC50,MC9 [2],> 1000 nM
same,inhibition,[3],> 90%
same,ED50,Rattus norvegicus [4],8 mg/kg
same,inhibition in vivo at 25 mg/kg,Rattus norvegicus [5],34%
same,inhibition at 0.039 µM,Blood [6],72%
same,inhibition at 0.039 µM,Blood [7],57%
same,concentration at 16 h,[8],110 ng/mL
same,Activity,[9],inactive
same,inhibition at 0.039 µM,Blood [10],79%
same,Activity,Rattus norvegicus [11],Active
same,clearance,[12],3 mL/min/kg
same,Activity,Rattus norvegicus [13],Active
same,IC50,[14],< 10 nM
same,concentration at 4 h,[15],1140 ng/mL
same,IC50,MC9 [16],6 nM
same,concentration at 3 h,[17],923 ng/mL
same,Activity,Rattus norvegicus [18],Active
same,IC50,MC9 [19],12 nM
same,Activity,Ovis aries [20],Active
same,inhibition at 0.039 µM,Blood [21],72%
same,concentration at 16 h,[22],26 ng/mL
same,ED50,Rattus norvegicus [23],3.5 mg/kg
same,concentration at 4 h,[24],698 ng/mL
same,Activity,[25],inactive
same,bioavailability,[26],4%
same,Activity,[27],inactive
same,concentration at 16 h,[28],73 ng/mL
same,concentration at 4 h,[29],69 ng/mL
same,Activity,[30],inactive
same,inhibition in vivo at 5 mg/kg,Rattus norvegicus [31],> 50%
same,Activity,Rattus norvegicus [32],Active
same,IC50,[33],10 nM
same,Ratio,[34],160 h
same,Cp,Mus musculus,118 ng/mL
same,Activity,Ovis aries [35],85%
same,Activity,Rattus norvegicus [36],Active
same,inhibition at 0.039 µM,Blood [37],78%
same,Activity,Rattus norvegicus [38],Active
